Laboratory results taken from ChEMBL document CHEMBL1629645 (Antimicrob Agents Chemother, 2009).

Columns and labels:
[1] = Cmax in cage fluid of Albino guiena pig at 10 mg/kg, ip after 12 hrs; format: ADME, organism-based, Cavia porcellus, Interstitial fluid; design: dose 10 mg/kg, route intraperitoneal; settings: guinea pig
[2] = Half life in cage fluid of Albino guiena pig at 10 mg/kg, ip; format: ADME, organism-based, Cavia porcellus; design: dose 10 mg/kg, route intraperitoneal; settings: guinea pig, in vivo
[3] = Tmax in cage fluid of Albino guiena pig at 10 mg/kg, ip; format: ADME, organism-based, Cavia porcellus; design: dose 10 mg/kg, route intraperitoneal; settings: guinea pig
[4] = Cmin in cage fluid of Albino guiena pig at 10 mg/kg, ip after 12 hrs; format: ADME, organism-based, Cavia porcellus; design: dose 10 mg/kg, route intraperitoneal; settings: guinea pig, read-out: Cmin
Staphylococcus aureus [5] = assay: Antibacterial activity against methicillin-resistant Staphylococcus aureus ATCC 43300 during stationary growth phase by macrodilution method; format: functional
Staphylococcus aureus [6] = assay: Antibacterial activity against methicillin-resistant Staphylococcus aureus ATCC 43300 by macrodilution method; format: functional
Summary of the method: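 Broth macrodilution MIC in Mueller-Hinton broth per CLSI. Inoculum 1 × 10^5 to 5 × 10^5 CFU/ml. Ten twofold drug dilutions, 18 h at 37°C without shaking. MIC is the lowest concentration with no visible growth. Triplicate.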

Staphylococcus aureus [7] = assay: Antibacterial activity against methicillin-resistant Staphylococcus aureus ATCC 43300 during logarithmic growth phase by macrodilution method; format: functional
[8] = AUC (0 to 24 hrs) in cage fluid of Albino guiena pig at 10 mg/kg, ip; format: ADME, organism-based, Cavia porcellus; design: time < 24 hr, dose 10 mg/kg, route intraperitoneal; settings: guinea pig

C[C@H]1COc2c(N3CCN(C)CC3)c(F)cc3c(=O)c(C(=O)O)cn1c23.C[C@H]1COc2c(N3CCN(C)CC3)c(F)cc3c(=O)c(C(=O)O)cn1c23.O [LEVOFLOXACIN]
Cmax [1]: 1500 ng/mL
t1/2 [2]: 4.2 h
Tmax [3]: 2.5 h
concentration at 12 h [4]: 300 ng/mL
MBC (Staphylococcus aureus [5]): > 20 µg/mL
MIC (Staphylococcus aureus [6]): 0.16 µg/mL
MBC (Staphylococcus aureus [7]): 0.63 µg/mL
AUC(0-t) at 24 h [8]: 6100 ng·h/mL
